According to PMC7612733 (Biochemistry, 2022):
Substitutions are numbered along the chain they refer to.

Tests used:
D138A horcolin = target: T1, D138A horcolin (Hordeum vulgare, UniProt Q5U9T2, D138A); format: binding, Hordeum vulgare (barley)
T1 sequence (Q5U9T2 1-146 D138A): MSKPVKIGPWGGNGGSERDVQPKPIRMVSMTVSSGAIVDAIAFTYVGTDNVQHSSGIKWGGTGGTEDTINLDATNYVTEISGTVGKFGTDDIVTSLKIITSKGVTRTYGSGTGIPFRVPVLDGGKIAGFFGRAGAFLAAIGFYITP
How it was run: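 Uniformly 15N-labelled, C-terminally His-tagged D138A horcolin was expressed in E. coli BL21(DE3) in M9 medium and purified on Ni-NTA. Samples were in 25 mM Tris, 50 mM NaCl, 1 mM EDTA, 0.03% NaN3, 10% D2O, pH 7.4. 1H-15N HSQC spectra were recorded at 18 methyl-α-D-mannose concentrations from 0 to 167 mM. Lineshapes of 14 residues were globally fitted in TITAN; errors are SD of 100 bootstrap replicas.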

wt horcolin = target: T2, wt horcolin (Hordeum vulgare, UniProt Q5U9T2); assay: 1H-15N HSQC-detected NMR titration with TITAN 2D lineshape modeling, wt horcolin; format: binding, Hordeum vulgare (barley)
T2 sequence (Q5U9T2 1-146): T1 sequence (Q5U9T2 1-146 D138A) with A138D

D39A horcolin = target: T3, D39A horcolin (Hordeum vulgare, UniProt Q5U9T2, D39A); format: binding, Hordeum vulgare (barley)
T3 sequence (Q5U9T2 1-146 D39A): T1 sequence (Q5U9T2 1-146 D138A) with D39A, A138D
How it was run: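 15N-labelled D39A horcolin carried a C-terminal His tag, was expressed in E. coli BL21(DE3) in M9 medium and purified by Ni-NTA. NMR buffer was pH 7.4: 25 mM Tris, 50 mM NaCl, 1 mM EDTA, 0.03% NaN3, 10% D2O. HSQC spectra were taken over 21 methyl-α-D-mannose points from 0 to 914 mM. Sixteen residues were globally lineshape-fitted in TITAN; errors are SD of 100 bootstraps.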

crystal structure = target: the molecule itself; assay: crystal structure
HIV gp120 = settings: read-out: equilibrium dissociation constant (Kd); cited from earlier work
HIV-1 = settings: cited from earlier work

## CO[C@H]1O[C@H](CO)[C@@H](O)[C@H](O)[C@@H]1O [mannose, methyl-α-D-mannose]
D138A horcolin
  Kd: 3.2 ± 0.3 mM
  fold increase of koff at CBS2, D138A versus wt: 2 fold
  fold increase of kon at CBS2, D138A versus wt: 3 fold
D138A horcolin; CBS2 only, D138A horcolin, two-state model
  koff2: (5.0 ± 0.4) x 10^3 s^-1
D138A horcolin; CBS2 only, D138A horcolin, from koff and Kd
  kon2: (1.6 ± 0.1) x 10^6 M^-1s^-1
Wt horcolin; CBS1, wt horcolin, sequential model
  koff1: (2.4 ± 0.2) x 10^3 s^-1
Wt horcolin; CBS1, wt horcolin, sequential model, from koff and Kd
  kon1: (1.19 ± 0.08) x 10^5 M^-1s^-1
Wt horcolin; CBS2, wt horcolin, sequential model
  koff2: (2.5 ± 0.1) x 10^3 s^-1
Wt horcolin; CBS2, wt horcolin, sequential model, from koff and Kd
  kon2: (5.3 ± 0.2) x 10^5 M^-1s^-1
Wt horcolin; Kd1, CBS1, wt horcolin, two-binding-site non-cooperative (NC) model, cluster of four residues
  Kd: 59 ± 2 mM
Wt horcolin; Kd1, CBS1, wt horcolin, two-site sequential binding model, 25 °C, pH 7.4
  Kd: 19.9 ± 0.1 mM
Wt horcolin; Kd2, CBS2, wt horcolin, two-binding-site non-cooperative (NC) model, cluster of four residues
  Kd: 7.7 ± 0.1 mM
Wt horcolin; Kd2, CBS2, wt horcolin, two-site sequential binding model, 25 °C, pH 7.4
  Kd: 4.71 ± 0.02 mM
Wt horcolin; wt horcolin
  binding free energy difference ΔΔG^0 between CBS2 and CBS1: 0.85 kcal/mol
Wt horcolin; wt horcolin, sequential model
  fold higher affinity for CBS2 than CBS1: 4.2 fold
D39A horcolin
  Kd: 55.6 ± 0.2 mM
  fold increase of koff at CBS1, D39A versus wt: 7 fold
  fold increase of kon at CBS1, D39A versus wt: 2.4 fold
D39A horcolin; CBS1 only, D39A horcolin, two-state model
  koff1: (16.4 ± 0.7) x 10^3 s^-1
D39A horcolin; CBS1 only, D39A horcolin, from koff and Kd
  kon1: (2.9 ± 0.1) x 10^5 M^-1s^-1
D39A horcolin; D138A (CBS2) versus D39A (CBS1) horcolin
  ΔΔG^0 between the two single-site binding events: 1.7 kcal/mol
D39A horcolin; D138A versus D39A horcolin
  factor of difference in koff between single-binding-site mutants: 3.3
  fold difference in kon between single-binding-site mutants: 5.3 fold

B1: horcolin (natural protein, Hordeum vulgare (barley))
chain: T1 sequence (Q5U9T2 1-146 D138A) with A138D
Crystal structure
  stoichiometry N: 2

B2: horcolin: dimeric mannose-specific jacalin-related lectin from Hordeum vulgare (barley), 146 amino acids per protomer (protein)
chain: T1 sequence (Q5U9T2 1-146 D138A) with A138D
HIV gp120
  Kd: 14.4 nM
HIV-1
  HIV-1 neutralization: has the ability to neutralize HIV-1
